# Active and inactive are the calls of the source.
# Columns and labels:
# [1] = biological target: T1, Alpha-1A adrenergic receptor (Rattus norvegicus, UniProt P43140); assay: The compound was tested for alpha-adrenergic activity against Alpha-1 adrenergic receptor from rat aorta.; conditions: read-out: pA2 (converted)
# T1 sequence (P43140 whole entry): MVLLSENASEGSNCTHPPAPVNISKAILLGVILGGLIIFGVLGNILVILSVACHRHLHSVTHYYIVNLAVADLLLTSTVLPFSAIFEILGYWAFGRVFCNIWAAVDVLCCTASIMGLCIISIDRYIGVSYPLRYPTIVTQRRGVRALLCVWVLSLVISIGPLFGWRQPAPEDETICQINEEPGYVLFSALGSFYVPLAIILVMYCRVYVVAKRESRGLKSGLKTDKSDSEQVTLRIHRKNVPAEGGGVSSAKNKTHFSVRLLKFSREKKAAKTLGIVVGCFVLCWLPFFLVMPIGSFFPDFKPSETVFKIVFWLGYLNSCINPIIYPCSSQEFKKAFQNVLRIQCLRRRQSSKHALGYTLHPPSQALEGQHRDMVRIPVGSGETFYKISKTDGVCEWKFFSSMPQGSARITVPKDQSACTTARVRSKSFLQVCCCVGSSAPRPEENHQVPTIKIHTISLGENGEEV
# In short: (§1)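 Isolated rat aorta strips at 2 g resting tension, stabilized about 1 h. Beta-receptors blocked with propranolol 10^-6 mol/L for 30 min. ED50 by Ariens–Van Rossum. Intrinsic activity = maximum response relative to norepinephrine. Antagonism as pA2 (Schild) or, if non-competitive, pD'2.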
# [2] = biological target: T2, Beta-1 adrenergic receptor (Cavia porcellus, UniProt B0FL73); assay: The compound was tested for beta-adrenergic activity against Beta-1 adrenergic receptor from guinea pig left atria; conditions: read-out: pA2 (converted)
# In short: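 Electrically paced isolated left atria (inotropy) from guinea pigs of 300-500 g, 2.5 Hz, 5 ms pulses at 50% above threshold. Phentolamine 3.15 × 10^-4 mmol/L in bath. Cumulative isoprenaline curves with ascorbic acid 1.13 × 10^-6 mol/L, before and after 30 min antagonist preincubation. Reported as pA2 or pD'2.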
# [3] = biological target: T2, Beta-1 adrenergic receptor; assay: The compound was tested for beta-adrenergic activity against Beta-1 adrenergic receptor from guinea pig right atria; conditions: read-out: pA2 (converted)
# In short: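 Spontaneously beating isolated right atria (chronotropy) from guinea pigs of 300-500 g. Phentolamine 3.15 × 10^-4 mmol/L in bath. Isoprenaline cumulative curves with ascorbic acid 1.13 × 10^-6 mol/L, before and after 30 min antagonist preincubation. Reported as pA2 or pD'2.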
# [4] = biological target: Beta-2 adrenergic receptor (Cavia porcellus, UniProt Q8K4Z4); assay: The compound was tested for beta-adrenergic activity against Beta-2 adrenergic receptor from guinea pig trachea.
# [5] = biological target: T3, Adrenergic receptor alpha-2 (Homo sapiens) (UniProt P08913+P18825+P18089); assay: The compound was tested for alpha-adrenergic activity against alpha-2 adrenergic receptor from guinea pig vas up to a concentration of 1*10e-3 M; conditions: Cavia porcellus; target entry is the homologue from another species
# [6] = biological target: T4, Alpha-1A adrenergic receptor (Rattus norvegicus) (UniProt P43140); assay: The compound was tested for alpha-adrenergic activity against Alpha-1 adrenergic receptor from rat aorta;IN- Inactive up to a concentration of 1*10e-3 M
# T4 sequence (whole entry): T1 sequence (P43140 whole entry)
# In short: as §1, with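 “min. Cumulative norepinephrine curve (10^-10 to 10^-7 mol/L) with ascorbic acid 1.13 × 10^-6 mol/L present.” for “min.”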
# [7] = biological target: T4, Alpha-1A adrenergic receptor (Rattus norvegicus); assay: Intrinsic activity expressed as ratio of maximum responses to the compound to the maximum response to norepinephrine; IN-Inactive up to a concentration of 1*10e-3 M; assay type: functional
# In short: as §1, with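 “min. Cumulative norepinephrine curve (10^-10 to 10^-7 mol/L) with ascorbic acid 1.13 × 10^-6 mol/L present.” for “min.”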
# [8] = biological target: T3, Adrenergic receptor alpha-2 (Homo sapiens); conditions: Cavia porcellus
# [9] = biological target: T4, Alpha-1A adrenergic receptor (Rattus norvegicus)
# [10] = biological target: T4, Alpha-1A adrenergic receptor (Rattus norvegicus); assay: Intrinsic activity expressed as ratio of maximum responses to the compound to the maximum response to norepinephrine; IN-Inactive up to a concentration of 1*10e-5 M; assay type: functional
# In short: as §1, with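 “min. Cumulative norepinephrine curve (10^-10 to 10^-7 mol/L) with ascorbic acid 1.13 × 10^-6 mol/L present.” for “min.”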
# [11] = biological target: T3, Adrenergic receptor alpha-2 (Homo sapiens); conditions: Cavia porcellus; remark: listed apart in the source
# [12] = biological target: T4, Alpha-1A adrenergic receptor (Rattus norvegicus); remark: listed apart in the source
# [13] = biological target: T4, Alpha-1A adrenergic receptor (Rattus norvegicus); remark: listed apart in the source
# [14] = biological target: Beta-2 adrenergic receptor (Cavia porcellus) (UniProt Q8K4Z4)
# [15] = biological target: T4, Alpha-1A adrenergic receptor (Rattus norvegicus); assay: Intrinsic activity expressed as ratio of maximum responses to the compound to the maximum response to norepinephrine; IN-Inactive up to a concentration of 1*10e-4 M; assay type: functional
# In short: as §1, with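 “min. Cumulative norepinephrine curve (10^-10 to 10^-7 mol/L) with ascorbic acid 1.13 × 10^-6 mol/L present.” for “min.”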
# [16] = biological target: T3, Adrenergic receptor alpha-2 (Homo sapiens); conditions: Cavia porcellus; remark: listed apart in the source
# [17] = biological target: T4, Alpha-1A adrenergic receptor (Rattus norvegicus); remark: listed apart in the source
# [18] = biological target: T5, Adrenergic receptor alpha-2 (Homo sapiens, UniProt P08913+P18825+P18089); assay: The compound was tested for alpha-adrenergic activity against alpha-2 adrenergic receptor from guinea pig vas deferens.; parameters: species or system Cavia porcellus; conditions: target entry is the homologue from another species
# T5 sequence (P08913 whole entry): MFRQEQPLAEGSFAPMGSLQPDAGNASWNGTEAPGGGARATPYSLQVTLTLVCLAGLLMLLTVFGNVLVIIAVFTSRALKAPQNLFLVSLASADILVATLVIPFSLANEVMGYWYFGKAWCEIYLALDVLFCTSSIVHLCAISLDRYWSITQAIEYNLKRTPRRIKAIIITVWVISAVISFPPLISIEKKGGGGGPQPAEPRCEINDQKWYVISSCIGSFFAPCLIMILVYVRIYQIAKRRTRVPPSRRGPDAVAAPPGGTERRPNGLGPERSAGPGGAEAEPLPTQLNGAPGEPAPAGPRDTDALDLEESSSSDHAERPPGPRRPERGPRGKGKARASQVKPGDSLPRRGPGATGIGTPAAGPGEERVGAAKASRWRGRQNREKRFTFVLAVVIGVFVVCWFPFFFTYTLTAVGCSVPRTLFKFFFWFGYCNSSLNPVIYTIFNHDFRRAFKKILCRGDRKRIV
# T5 sequence (P18825 whole entry): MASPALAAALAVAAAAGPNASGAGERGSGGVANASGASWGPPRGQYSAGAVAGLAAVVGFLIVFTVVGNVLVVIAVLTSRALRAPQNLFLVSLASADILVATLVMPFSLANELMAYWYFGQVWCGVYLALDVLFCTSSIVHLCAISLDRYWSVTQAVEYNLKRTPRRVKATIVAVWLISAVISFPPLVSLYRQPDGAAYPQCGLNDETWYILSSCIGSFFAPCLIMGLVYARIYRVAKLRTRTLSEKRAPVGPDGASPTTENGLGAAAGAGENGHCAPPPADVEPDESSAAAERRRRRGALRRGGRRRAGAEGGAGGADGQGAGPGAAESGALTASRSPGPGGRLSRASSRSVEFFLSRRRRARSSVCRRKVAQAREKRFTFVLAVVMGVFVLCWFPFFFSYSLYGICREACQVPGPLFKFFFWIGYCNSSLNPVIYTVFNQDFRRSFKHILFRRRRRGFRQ
# T5 sequence (P18089 whole entry): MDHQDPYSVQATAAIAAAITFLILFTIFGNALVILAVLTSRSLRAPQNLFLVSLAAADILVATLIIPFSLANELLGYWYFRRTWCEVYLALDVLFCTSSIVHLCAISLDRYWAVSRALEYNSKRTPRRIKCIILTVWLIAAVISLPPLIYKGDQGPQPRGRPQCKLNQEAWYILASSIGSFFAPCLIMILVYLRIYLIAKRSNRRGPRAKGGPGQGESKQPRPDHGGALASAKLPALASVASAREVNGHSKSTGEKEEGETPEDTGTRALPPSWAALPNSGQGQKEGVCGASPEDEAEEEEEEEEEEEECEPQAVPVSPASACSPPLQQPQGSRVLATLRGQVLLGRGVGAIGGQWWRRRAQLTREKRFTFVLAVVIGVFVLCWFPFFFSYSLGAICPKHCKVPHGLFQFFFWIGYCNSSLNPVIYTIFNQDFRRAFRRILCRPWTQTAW
# Chain of Beta-2 adrenergic receptor (Q8K4Z4 whole entry): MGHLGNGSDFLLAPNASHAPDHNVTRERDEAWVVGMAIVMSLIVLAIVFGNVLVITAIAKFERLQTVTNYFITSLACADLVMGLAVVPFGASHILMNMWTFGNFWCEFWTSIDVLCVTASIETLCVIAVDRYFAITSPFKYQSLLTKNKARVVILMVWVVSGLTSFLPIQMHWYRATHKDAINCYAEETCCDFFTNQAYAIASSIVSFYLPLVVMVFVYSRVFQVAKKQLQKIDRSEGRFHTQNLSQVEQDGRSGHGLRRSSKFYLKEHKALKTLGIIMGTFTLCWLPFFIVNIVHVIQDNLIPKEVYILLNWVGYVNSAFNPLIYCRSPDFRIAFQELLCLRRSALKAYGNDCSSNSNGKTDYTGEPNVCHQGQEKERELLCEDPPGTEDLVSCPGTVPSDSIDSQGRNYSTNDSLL
# T2 sequence (B0FL73 whole entry): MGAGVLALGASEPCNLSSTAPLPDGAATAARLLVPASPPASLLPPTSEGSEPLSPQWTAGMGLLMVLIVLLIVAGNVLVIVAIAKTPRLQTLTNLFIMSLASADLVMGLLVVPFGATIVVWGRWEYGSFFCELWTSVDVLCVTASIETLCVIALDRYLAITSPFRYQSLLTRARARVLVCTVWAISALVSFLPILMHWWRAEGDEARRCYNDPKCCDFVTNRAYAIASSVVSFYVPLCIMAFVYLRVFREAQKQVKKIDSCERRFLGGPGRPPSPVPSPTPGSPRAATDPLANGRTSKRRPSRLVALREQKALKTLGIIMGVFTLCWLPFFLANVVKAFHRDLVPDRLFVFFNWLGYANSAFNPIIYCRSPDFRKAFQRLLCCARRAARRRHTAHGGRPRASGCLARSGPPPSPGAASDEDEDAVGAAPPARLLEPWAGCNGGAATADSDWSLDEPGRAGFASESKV
# Chain of Beta-2 adrenergic receptor (Cavia porcellus) (Q8K4Z4 whole entry, looked up): as the sequence (Q8K4Z4 whole entry) above
Kb [1],Kb [2],Kb [3],Kb [4],pD2 [8],Compound,other results
12.6 µM,25.1 µM,50.1 µM,100 µM,–,C/C(=N\OCC(O)CNC(C)(C)C)c1cc(Cl)c(NC2=NCCN2)c(Cl)c1 (stereo in doubt; (-)-3) [listing 1 of 2 here],–
–,–,–,–,4.63,C/C(=N\OCC(O)CNC(C)(C)C)c1cc(Cl)c(NC2=NCCN2)c(Cl)c1 (stereo in doubt; 3) [listing 1 of 2 here],pA2 [5]: inactive; pD2 [6]: inactive; Intrinsic activity [7]: inactive
–,–,–,–,–,Clc1cccc(Cl)c1NC1=NCCN1,pD2 [9]: 7.84
–,–,–,–,4.9,C/C(=N\OCC(O)CNC(C)(C)C)c1cc(Cl)c(NC2=NCCN2)c(Cl)c1 (stereo in doubt; (-)-3) [listing 2 of 2 here],pA2 [5]: inactive; pD2 [6]: inactive; Intrinsic activity [7]: inactive
–,> 10 µM,1.02 µM,–,6.4,CC(C)(C)NCC(O)COCC1CN=C(Nc2c(Cl)cccc2Cl)N1 (stereo unspecified),Intrinsic activity [10]: inactive; pA2 [11]: inactive; pA2 [12]: inactive; pD2 [13]: inactive; pA2 [14]: inactive
–,63.1 µM,39.8 µM,–,–,Clc1cccc(Cl)c1N=C1NCCN1 [CLONIDINE],–
3.98 µM,1.45 µM,1.48 µM,15.8 µM,3.93,C/C(=N\OCC(O)CNC(C)(C)C)c1cc(Cl)c(OC(C)C2=NCCN2)c(Cl)c1 (stereo unspecified),Intrinsic activity [15]: inactive; pA2 [16]: inactive; pD2 [17]: inactive
> 63.1 µM,> 100 µM,50.1 µM,–,3.52,CC(C)(C)NCC(O)COc1cc(Cl)c(NC2=NCCN2)c(Cl)c1 (stereo unspecified),pA2 [18]: 5.12; Intrinsic activity [15]: inactive; pD2 [17]: inactive; pA2 [14]: inactive
7.94 µM,50.1 µM,50.1 µM,79.4 µM,–,"C/C(=N\OCC(O)CNC(C)(C)C)c1cc(Cl)c(NC2=NCCN2)c(Cl)c1 (single isomer, unassigned; (+)) [listing 1 of 2 here]",–
4.07 µM,39.8 µM,39.8 µM,100 µM,–,C/C(=N\OCC(O)CNC(C)(C)C)c1cc(Cl)c(NC2=NCCN2)c(Cl)c1 (stereo in doubt; 3) [listing 2 of 2 here],–
–,–,–,–,5.1,"C/C(=N\OCC(O)CNC(C)(C)C)c1cc(Cl)c(NC2=NCCN2)c(Cl)c1 (single isomer, unassigned; (+)) [listing 2 of 2 here]",pA2 [5]: inactive; pD2 [6]: inactive; Intrinsic activity [7]: inactive

# From ChEMBL document CHEMBL1125788, “Synthesis and ocular antihypertensive activity of new imidazolidine derivatives containing a beta-blocking side chain” (J Med Chem, 1991)
